Active and inactive are the calls of the source.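 How the source made its calls: active means compounds slowing the HCV NS3-NS4A protease by half at 50 µM or lower, per IC50; inactive means the rest.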
Biological target: Hepatitis C virus NS3-NS4A protease (single-chain scNS3-4A)
Assay: inhibitors of HCV NS3-NS4A protease, late-stage follow-up, selectivity assay for HCV NS3 helicase inhibitor project, biochemical, FRET peptide fluorescence, powder samples (AID 623964)
Details: scNS3-4A protease, FRET peptide cleavage fluorescence
In short: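 System: single-chain HCV NS3-NS4A protease (scNS3-4A); Input: 10 nM scNS3-4A protease enzyme; Reagent: quenched FRET peptide substrate, 5-FAM donor with QXL 520 quencher; Detection: 5-FAM fluorescence recovery; Evaluation: IC50 from Hill-equation fit of initial velocities; Benchmarks: DMSO-only reference velocity.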

| SMILES | IC50 |
| --- | --- |
| Cc1ccc2nc(-c3ccc(NC(=O)c4ccc(NC(=O)Nc5ccccc5)cc4)cc3)sc2c1S(=O)(=O)O | > 100 µM (inactive) |
| Cc1ccc2nc(-c3ccc4nc(-c5ccc(NC(=O)c6ccc(C(C)(C)C)cc6)cc5)sc4c3)sc2c1S(=O)(=O)O | inactive |
| Cc1ccc2nc(-c3ccc4nc(-c5ccc(NC(=O)Nc6ccccc6)cc5)sc4c3)sc2c1S(=O)(=O)O | > 100 µM (inactive) |
| Cc1ccc2nc(-c3ccc4nc(-c5ccc(NC(=O)c6ccc7ccccc7c6)cc5)sc4c3)sc2c1S(=O)(=O)O | > 100 µM (inactive) |
| Cc1ccc2nc(-c3ccc4nc(-c5ccc(NC(=O)c6ccc(C(F)(F)F)cc6)cc5)sc4c3)sc2c1S(=O)(=O)O | 5 µM |
| COc1ccc(NC(=O)Nc2ccc(-c3nc4ccc(-c5nc6ccc(C)c(S(=O)(=O)O)c6s5)cc4s3)cc2)cc1 | > 100 µM (inactive) |
| COc1cccc2c(=O)c3cc(Cl)cc(C(=O)Nc4cc(Cl)ccn4)c3[nH]c12 | inactive |
| CN1CCN(Cc2cc(CN3CCN(C)CC3)c(O)c(=O)c(CN3CCN(C)CC3)c2)CC1 | > 100 µM (inactive) |
| Cc1ccc2nc(-c3ccc4nc(-c5ccc(NC(=O)c6ccc(Cl)c(Cl)c6)cc5)sc4c3)sc2c1S(=O)(=O)O | 13 µM |
| Cc1ccc2nc(-c3ccc4nc(-c5ccc(NC(=O)c6ccc(N)cc6)cc5)sc4c3)sc2c1S(=O)(=O)O | 39 µM |
| Cc1ccc2nc(-c3ccc4nc(-c5ccc(NC(=O)c6ccc(Br)cc6)cc5)sc4c3)sc2c1S(=O)(=O)O | 6 µM |
| Cc1ccc2nc(-c3ccc4nc(-c5ccc(NC(=O)c6cc(C(F)(F)F)cc(C(F)(F)F)c6)cc5)sc4c3)sc2c1S(=O)(=O)O | 23 µM |
| COC(=O)c1ccc(C(=O)Nc2ccc(-c3nc4ccc(-c5nc6ccc(C)c(S(=O)(=O)O)c6s5)cc4s3)cc2)cc1 | > 100 µM (inactive) |
| O=C(CCCCCCC(=O)Nc1ccc(-c2nc3ccccc3[nH]2)cc1)Nc1ccc(-c2nc3ccccc3[nH]2)cc1 | 47 µM |
| Cc1ccc2nc(-c3ccc4nc(-c5ccc6nc(-c7ccc8nc(-c9ccc(N)cc9)sc8c7)sc6c5)sc4c3)sc2c1S(=O)(=O)O | 2 µM |
| Cc1cc(C(O)(c2ccc(Nc3ccccc3)cc2)c2ccc(Nc3ccc(S(=O)(=O)O)cc3)cc2)ccc1N (stereo not drawn) | inactive |
| Cc1ccc2nc(-c3ccc4nc(-c5ccc(NC(=O)c6ccc7nc(-c8ccc(N)cc8)sc7c6)cc5)sc4c3)sc2c1S(=O)(=O)O | 7 µM |
| Cc1ccc2nc(-c3ccc4nc(-c5ccc(NC(=O)Nc6ccc(Cl)cc6)cc5)sc4c3)sc2c1S(=O)(=O)O | 13 µM |
| COc1ccc(C(=O)Nc2ccc(-c3nc4ccc(-c5nc6ccc(C)c(S(=O)(=O)O)c6s5)cc4s3)cc2)cc1 | inactive |
| CCOc1ccc2c(NNC(=O)c3cnccn3)c3c(nc2c1)CCCC3 | > 100 µM (inactive) |
| Cc1ccc2nc(-c3ccc4nc(-c5ccc(NC(=O)c6cc(C(F)(F)F)ccc6F)cc5)sc4c3)sc2c1S(=O)(=O)O | inactive |
| Cc1ccc2nc(-c3ccc4nc(-c5ccc(NC(=O)c6cccc(Cl)c6)cc5)sc4c3)sc2c1S(=O)(=O)O | > 100 µM (inactive) |
| Cc1ccc2nc(-c3ccc4nc(-c5ccc(NC(=O)c6ccc(F)cc6)cc5)sc4c3)sc2c1S(=O)(=O)O | inactive |
